Source: PubChem BioAssay (several laboratories)
WT yeast gro inh: growth inhibition of WT yeast, mitochondrial fusion screen; mitochondrial fusion phenotypic screen, WT strain; inhibition, % at 10 µM; 190,000 tested, 2.1% active; AID 1362; in the data active means inhibition above about 58%; tested in S. cerevisiae
ABCG2 inh: inhibitors of human ABCG2 transporter, ABCB1 counter-screen; Q9UNQ0; IgMXP3 cells, JC-1 efflux, flow cytometry; inhibition, % at 6.6 µM; 190,000 tested, 0.1% active;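 active means inhibition above 80%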;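 further: 0% = DMSO and 100% = nicardipine control wells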
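Measure – % inhibition of efflux relative to nicardipine and DMSO · Test system – ABCG2 IgMXP3 and barcoded ABCB1 CCRF-Adr cell mix · Control set – nicardipine as high control, DMSO as low control · Compound – one concentration, 6.6 µM final · Signal – flow cytometry of retained JC-1 fluorescence · Timing – 10 min exposure at 25 °C with rotation, no wash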
Lmaj promast: reduces viability of Leishmania major promastigotes. resazurin fluorescence viability. inhibition, % at 10 µM. 200,000 tested, 9% active. AID 1063; in the data active means inhibition above about 50%;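 further: promastigotes grown with compound for 44 hours at 28 °C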
RAM network inh: blocks the yeast RAM network; S. cerevisiae dse1pr::URA3 reporter, 5-FOA growth OD615, 2 d; analog-sensitive cbk1-as2 kinase mutant strain; inhibition, % at 50 µM; 190,000 tested, 1.8% active; AID 868;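 active means inhibition above a set limit, 3 SD over mean compound inhibition, cut at about 8.4% in these data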;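 further: 0% = DMSO-only wells with no growth and 100% = 10 µM 1-NA-PP1 full growth; inhibition rescues growth on 5-FOA so higher OD means more RAM inhibition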
ABCB1 block: inhibitors of human ABCB1 transporter, ABCG2 counter-screen; CCRF-Adr cells, JC-1 efflux, flow cytometry; P08183; inhibition, % at 6.6 µM; 190,000 tested, 0.067% active; AID 1326; in the data active means inhibition above about 40%;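 further: 0% = vehicle and 100% = reference inhibitor; higher value means more JC-1 retained so stronger ABCB1 efflux block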
Numbers without * were called inactive; . = no result given. The list is not random: actives were taken first. Their share in the collection is about 12%.

SMILES	WT yeast gro inh	ABCG2 inh	Lmaj promast	RAM network inh	ABCB1 block
COC(=O)c1cc(C(=O)Nc2ccc(S(=O)(=O)NC(C)(C)C)cc2)cc([N+](=O)[O-])c1	4	17	99*	1	1
COCCNc1nnc(SCC(=O)c2c[nH]c3ccccc23)s1	16	1	-1	1	0
CC(C)(C)C(=O)Nc1cc(NC(=O)C(C)(C)C)cc(C(=O)Nc2cc(C(=O)O)cc(C(=O)O)c2)c1	-10	-1	-5	2	0
CSc1ccccc1NC(=O)Nc1cccc(Cl)c1	37	4	17	3	0
CC(c1ccccc1)N1CCC(CNC(=S)Nc2cccc(Cl)c2)C1 (stereo not drawn)	20	8	95*	0	3
COC(=O)c1ccc(NC(=O)CSc2ccccc2)cc1	-6	4	38	-1	0
CCOC(=O)N1CCc2c(sc(NC(=O)c3ccc(S(=O)(=O)N4CCCC4)cc3)c2C#N)C1	7	6	57*	2	1
O=Cc1c(OCc2ccccc2)ccc2ccccc12	22	18	82*	0	0
CCOc1ccc(OCCOCCOc2c(Cl)cccc2Cl)cc1	.	.	60*	.	.
CN1C/C(=C/c2ccsc2)C(=O)/C(=C/c2ccsc2)C1	4	5	100*	1	1
Cc1ccc(OCCN2CCN(C)CC2)c([N+](=O)[O-])c1	-8	4	95*	2	1
COc1ccc(-n2c(C)cc(C(=O)CN3CCCCC3)c2C)cc1	-10	-3	1	1	-1
COc1cccc(CC2(CO)CCN(Cc3cnc(N4CCOCC4)s3)CC2)c1	-13	1	-2	3	0
O=C(CN1c2ccccc2Sc2ccccc21)NNC(=S)Nc1ccc(Cl)cc1Cl	42	-3	-3	11*	0
CCCOP(=O)(OCCC)C(Nc1ccc(C(C)C)cc1)c1ccc([N+](=O)[O-])cc1 (stereo not drawn)	74*	4	35	9.4*	2
O=C(O)c1cc2ncc(CCO)cn2n1	-9	8	-1	4	1
CCOc1ccc(OCCCCN2CCCC2)cc1	.	0	99*	4	0
O=C(NCCN1CCOCC1)c1cn(CCc2ccccc2)nn1	9	0	-3	0	-2
Cc1n[nH]c(C)c1CCN(C)Cc1cn(C)nc1-c1ccccc1F	-8	0	-6	1	0
Nc1nc(Nc2ccc(Cl)cc2)nc2ccccc12	.	1	93*	2	0
CC(C)=NNc1nc(-c2ccccc2)cs1	5	-2	89*	2	0
O=C(CSc1nc2ccccc2c(=O)n1CCCN1CCOCC1)c1c[nH]c2ccccc12	-10	1	53*	1	0
Clc1ccc(CN2CCC(Cc3ccccc3)CC2)cc1	32	0	90*	0	0
COc1ccccc1OCCCCCNCCO	2	0	0	0	0
O=C(NN1CCOCC1)c1cccc(COc2cccc(Br)c2)c1	-10	9	5	3	1
SMILES	WT yeast gro inh	ABCG2 inh	Lmaj promast	RAM network inh	ABCB1 block
O=C(Nc1ccc(Cl)cc1)c1csc(-c2ccccc2)n1	27	4	-5	9.7*	1
CC(C)N1CCN(c2ccncc2S(=O)(=O)N2CCOCC2)CC1	7	0	11	1	0
CC1C=CCC2C(=O)N(c3cc(Cl)ccc3O)C(=O)C12 (stereo not drawn)	12	1	-5	3	-1
CCOc1cc(OCC)cc(C(=O)NC(=S)Nc2cccc(C(F)(F)F)c2)c1	2	0	-5	11*	0
COc1cc(NC(=S)NC(=O)c2ccccc2F)ccc1NC(=O)c1cccs1	8	0	-8	8	0
CC1CCC(N2CCNCC2)CC1 (stereo not drawn)	-2	0	-7	1	0
O=C(Nc1ccccc1)c1ccc(NC2CCCCC2)c(S(=O)(=O)N2CCOCC2)c1	25	6	61*	5	1
CCOC(=O)c1ccc2c(c1)C1C=CCC1C(C(=O)O)N2 (stereo not drawn)	22	-1	-4	9.7*	0
CCOC(=O)Cc1c(C)nc(SC)[nH]c1=O	-1	2	-1	1	1
CC(C)c1cccc(C(C)C)c1OCCCCN1CCCC1	15	0	92*	0	0
